From ChEMBL document CHEMBL1687778, “Genetic determinants involved in the susceptibility of Pseudomonas aeruginosa to beta-lactam antibiotics” (2010)
≈ marks a conversion by molar mass, not a printed value.

Experiments:
Pseudomonas aeruginosa [1] = assay: Antimicrobial activity against Pseudomonas aeruginosa PA14 PA0667 harboring mutation in putative metallopeptidase by Etest method; format: functional
Procedure, shortened: (§1)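 Overnight LB cultures (37°C) diluted in sterile 0.85% NaCl to about 1 × 10^7 CFU/ml. 100 µl spread on Mueller-Hinton agar, one Etest strip per plate, 18 h at 37°C. Ceftazidime, imipenem and meropenem tested. Wild-type PA14 plate included in each set. Each mutant verified in triplicate.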

Pseudomonas aeruginosa [2] = assay: Antimicrobial activity against wild type Pseudomonas aeruginosa PA14 by Etest method; format: functional
Procedure, shortened: (§2)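 Etest MIC. Overnight LB cultures at 37°C were diluted in sterile 0.85% NaCl to about 1 × 10^7 CFU/ml. 100 µl was spread on Mueller-Hinton agar, one strip was placed per plate, and plates were incubated at 37°C for 18 h. Equal cell numbers were seeded per plate, and results were verified in triplicate. PA14 wild type was included in each set as a susceptibility control.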

Pseudomonas aeruginosa [3] = assay: Antimicrobial activity against Pseudomonas aeruginosa PA14 PA0807 harboring ampDh3 mutant gene by Etest method; format: functional; procedure, shortened: as §1
Pseudomonas aeruginosa [4] = assay: Antimicrobial activity against Pseudomonas aeruginosa PA14 PA0908 harboring mutation in hypothetical protein by Etest method; format: functional; procedure, shortened: as §1
Pseudomonas aeruginosa [5] = assay: Antimicrobial activity against Pseudomonas aeruginosa PA14 PA14_15600 harboring mutation in conserved hypothetical protein by Etest method; format: functional; procedure, shortened: as §1
Pseudomonas aeruginosa [6] = assay: Antimicrobial activity against Pseudomonas aeruginosa PA14 PA2023 harboring galU mutant gene by Etest method; format: functional; procedure, shortened: as §1
Pseudomonas aeruginosa [7] = assay: Antimicrobial activity against Pseudomonas aeruginosa PA14 PA2797 harboring mutation in putative anti-anti-sigma factor by Etest method; format: functional; procedure, shortened: as §1
Pseudomonas aeruginosa [8] = assay: Antimicrobial activity against Pseudomonas aeruginosa PA14 PA3259 harboring mutation in conserved hypothetical protein by Etest method; format: functional; procedure, shortened: as §2
Pseudomonas aeruginosa [9] = assay: Antimicrobial activity against Pseudomonas aeruginosa PA14 PA3589 harboring mutation in acetyl-coenzyme A (CoA) acetyltransferase (thiolase) by Etest method; format: functional; procedure, shortened: as §2
Pseudomonas aeruginosa [10] = assay: Antimicrobial activity against Pseudomonas aeruginosa PA14 PA3721 harboring nalC mutant gene by Etest method; format: functional; procedure, shortened: as §2
Pseudomonas aeruginosa [11] = assay: Antimicrobial activity against Pseudomonas aeruginosa PA14 PA4402 harboring argJ mutant gene by Etest method; format: functional; procedure, shortened: as §2
Pseudomonas aeruginosa [12] = assay: Antimicrobial activity against Pseudomonas aeruginosa PA14 PA4459 harboring mutation in Conserved hypothetical protein by Etest method; format: functional; procedure, shortened: as §2
Pseudomonas aeruginosa [13] = assay: Antimicrobial activity against Pseudomonas aeruginosa PA14 PA5000 harboring wapR mutant gene by Etest method; format: functional; procedure, shortened: as §2
Pseudomonas aeruginosa [14] = assay: Antimicrobial activity against Pseudomonas aeruginosa PA14 PA5002 harboring mutation in hypothetical protein by Etest method; format: functional; procedure, shortened: as §2
Pseudomonas aeruginosa [15] = assay: Antimicrobial activity against Pseudomonas aeruginosa PA14 PA5005 harboring mutation in putative carbamoyltransferase by Etest method; format: functional; procedure, shortened: as §2
Pseudomonas aeruginosa [16] = assay: Antimicrobial activity against Pseudomonas aeruginosa PA14 PA0401 harboring mutation in Noncatalytic dihydroorotase-like protein by Etest method; format: functional; procedure, shortened: as §1
Pseudomonas aeruginosa [17] = assay: Antimicrobial activity against Pseudomonas aeruginosa PA14 PA0427 harboring oprM mutant gene by Etest method; format: functional; procedure, shortened: as §1
Pseudomonas aeruginosa [18] = assay: Antimicrobial activity against Pseudomonas aeruginosa PA14 PA0764 harboring mucB mutant gene by Etest method; format: functional; procedure, shortened: as §1
Pseudomonas aeruginosa [19] = assay: Antimicrobial activity against Pseudomonas aeruginosa PA14 PA0766 harboring mucD mutant gene by Etest method; format: functional; procedure, shortened: as §1
Pseudomonas aeruginosa [20] = assay: Antimicrobial activity against Pseudomonas aeruginosa PA14 PA0770 harboring rnc mutant gene by Etest method; format: functional; procedure, shortened: as §1
Pseudomonas aeruginosa [21] = assay: Antimicrobial activity against Pseudomonas aeruginosa PA14 PA1011 harboring mutation in putative lipoprotein by Etest method; format: functional; procedure, shortened: as §1
Pseudomonas aeruginosa [22] = assay: Antimicrobial activity against Pseudomonas aeruginosa PA14 PA2963 harboring mutation in putative aminodeoxychorismate lyase by Etest method; format: functional; procedure, shortened: as §1
Pseudomonas aeruginosa [23] = assay: Antimicrobial activity against Pseudomonas aeruginosa PA14 PA2970 harboring rpmF mutant gene by Etest method; format: functional; procedure, shortened: as §1
Pseudomonas aeruginosa [24] = assay: Antimicrobial activity against Pseudomonas aeruginosa PA14 PA3050 harboring pyrD mutant gene by Etest method; format: functional; procedure, shortened: as §1
Pseudomonas aeruginosa [25] = assay: Antimicrobial activity against Pseudomonas aeruginosa PA14 PA3262 harboring fklB mutant gene by Etest method; format: functional; procedure, shortened: as §2
Pseudomonas aeruginosa [26] = assay: Antimicrobial activity against Pseudomonas aeruginosa PA14 PA3649 harboring mutation in putative membrane-associated zinc metalloprotease by Etest method; format: functional; procedure, shortened: as §2
Pseudomonas aeruginosa [27] = assay: Antimicrobial activity against Pseudomonas aeruginosa PA14 PA3800 harboring mutation in conserved hypothetical protein by Etest method; format: functional; procedure, shortened: as §2
Pseudomonas aeruginosa [28] = assay: Antimicrobial activity against Pseudomonas aeruginosa PA14 PA4005 harboring mutation in conserved hypothetical protein by Etest method; format: functional; procedure, shortened: as §2
Pseudomonas aeruginosa [29] = assay: Antimicrobial activity against Pseudomonas aeruginosa PA14 PA4269 harboring rpoC mutant gene by Etest method; format: functional; procedure, shortened: as §2
Pseudomonas aeruginosa [30] = assay: Antimicrobial activity against Pseudomonas aeruginosa PA14 PA4745 harboring nusA mutant gene by Etest method; format: functional; procedure, shortened: as §2
Pseudomonas aeruginosa [31] = assay: Antimicrobial activity against Pseudomonas aeruginosa PA14 PA5288 harboring glnK mutant gene by Etest method; format: functional; procedure, shortened: as §2
Pseudomonas aeruginosa [32] = assay: Antimicrobial activity against wild type Pseudomonas aeruginosa by Etest method
Pseudomonas aeruginosa [33] = assay: Antimicrobial activity against wild type Pseudomonas aeruginosa harboring pBBR1MCS-3 by Etest method
Pseudomonas aeruginosa [34] = assay: Antimicrobial activity against Pseudomonas aeruginosa harboring pBBR-algU complemented gene by Etest method
Pseudomonas aeruginosa [35] = assay: Antimicrobial activity against Pseudomonas aeruginosa harboring mucD mutant gene by Etest method
Pseudomonas aeruginosa [36] = assay: Antimicrobial activity against Pseudomonas aeruginosa harboring pBBR1MCS-3 expressing mucD mutant gene by Etest method
Pseudomonas aeruginosa [37] = assay: Antimicrobial activity against Pseudomonas aeruginosa harboring pBBR-mucD complemented gene by Etest method
Pseudomonas aeruginosa [38] = assay: Antimicrobial activity against Pseudomonas aeruginosa PA14 PA4109 harboring ampR mutant gene by Etest method; format: functional; procedure, shortened: as §2

Q: With `C[C@@H](O)[C@H]1C(=O)N2C(C(=O)O)=C(SCCNC=N)C[C@H]12` [IMIPENEM ANHYDROUS] as the molecule, how does the MIC (Pseudomonas aeruginosa [1]) read?
A: 0.5 µg/mL (≈ 1.67 µM)

Q: What about the MIC (Pseudomonas aeruginosa [2]) of the same molecule?
A: 0.5 µg/mL (≈ 1.67 µM)

Q: And the MIC (Pseudomonas aeruginosa [3])?
A: 1 µg/mL (≈ 3.34 µM)

Q: What about the MIC (Pseudomonas aeruginosa [4]) of the same molecule?
A: 1.5 µg/mL (≈ 5.01 µM)

Q: What about the MIC (Pseudomonas aeruginosa [5]) of the same molecule?
A: 0.5 µg/mL (≈ 1.67 µM)

Q: What about the MIC (Pseudomonas aeruginosa [6]) of the same molecule?
A: 0.094 µg/mL (≈ 0.314 µM)

Q: And the MIC (Pseudomonas aeruginosa [7])?
A: 0.5 µg/mL (≈ 1.67 µM)

Q: What about the MIC (Pseudomonas aeruginosa [8]) of the same molecule?
A: 0.5 µg/mL (≈ 1.67 µM)

Q: And the MIC (Pseudomonas aeruginosa [9])?
A: 0.5 µg/mL (≈ 1.67 µM)

Q: What about the MIC (Pseudomonas aeruginosa [10]) of the same molecule?
A: 0.5 µg/mL (≈ 1.67 µM)

Q: What about the MIC (Pseudomonas aeruginosa [11]) of the same molecule?
A: 0.38 µg/mL (≈ 1.27 µM)

Q: What about the MIC (Pseudomonas aeruginosa [12]) of the same molecule?
A: 0.25 µg/mL (≈ 0.835 µM)

Q: What about the MIC (Pseudomonas aeruginosa [13]) of the same molecule?
A: 0.5 µg/mL (≈ 1.67 µM)

Q: And the MIC (Pseudomonas aeruginosa [14])?
A: 0.38 µg/mL (≈ 1.27 µM)

Q: And the MIC (Pseudomonas aeruginosa [15])?
A: 0.25 µg/mL (≈ 0.835 µM)

Q: And the MIC (Pseudomonas aeruginosa [16])?
A: 0.38 µg/mL (≈ 1.27 µM)

Q: What about the MIC (Pseudomonas aeruginosa [17]) of the same molecule?
A: 0.38 µg/mL (≈ 1.27 µM)

Q: What about the MIC (Pseudomonas aeruginosa [18]) of the same molecule?
A: 0.25 µg/mL (≈ 0.835 µM)

Q: And the MIC (Pseudomonas aeruginosa [19])?
A: 0.25 µg/mL (≈ 0.835 µM)

Q: And the MIC (Pseudomonas aeruginosa [20])?
A: 0.75 µg/mL (≈ 2.51 µM)

Q: What about the MIC (Pseudomonas aeruginosa [21]) of the same molecule?
A: 0.5 µg/mL (≈ 1.67 µM)

Q: And the MIC (Pseudomonas aeruginosa [22])?
A: 0.25 µg/mL (≈ 0.835 µM)

Q: And the MIC (Pseudomonas aeruginosa [23])?
A: 0.5 µg/mL (≈ 1.67 µM)

Q: And the MIC (Pseudomonas aeruginosa [24])?
A: 0.25 µg/mL (≈ 0.835 µM)

Q: What about the MIC (Pseudomonas aeruginosa [25]) of the same molecule?
A: 0.25 µg/mL (≈ 0.835 µM)

Q: And the MIC (Pseudomonas aeruginosa [26])?
A: 0.25 µg/mL (≈ 0.835 µM)

Q: What about the MIC (Pseudomonas aeruginosa [27]) of the same molecule?
A: 0.38 µg/mL (≈ 1.27 µM)

Q: What about the MIC (Pseudomonas aeruginosa [28]) of the same molecule?
A: 0.064 µg/mL (≈ 0.214 µM)

Q: And the MIC (Pseudomonas aeruginosa [29])?
A: 0.5 µg/mL (≈ 1.67 µM)

Q: And the MIC (Pseudomonas aeruginosa [30])?
A: 0.25 µg/mL (≈ 0.835 µM)

Q: What about the MIC (Pseudomonas aeruginosa [31]) of the same molecule?
A: 0.25 µg/mL (≈ 0.835 µM)

Q: And the MIC (Pseudomonas aeruginosa [32])?
A: 0.5 µg/mL (≈ 1.67 µM)

Q: And the MIC (Pseudomonas aeruginosa [33])?
A: 0.5 µg/mL (≈ 1.67 µM)

Q: And the MIC (Pseudomonas aeruginosa [34])?
A: 0.5 µg/mL (≈ 1.67 µM)

Q: What about the MIC (Pseudomonas aeruginosa [35]) of the same molecule?
A: 0.25 µg/mL (≈ 0.835 µM)

Q: What about the MIC (Pseudomonas aeruginosa [36]) of the same molecule?
A: 0.25 µg/mL (≈ 0.835 µM)

Q: And the MIC (Pseudomonas aeruginosa [37])?
A: 0.5 µg/mL (≈ 1.67 µM)

Q: Which results are given for `C[C@@H](O)[C@H]1C(=O)N2C(C(=O)O)=C(S[C@@H]3CN[C@H](C(=O)N(C)C)C3)[C@H](C)[C@H]12` [MEROPENEM]?
A: MIC (Pseudomonas aeruginosa [1]): 0.19 µg/mL (≈ 0.495 µM); MIC (Pseudomonas aeruginosa [2]): 0.125 µg/mL (≈ 0.326 µM); MIC (Pseudomonas aeruginosa [3]): 0.25 µg/mL (≈ 0.652 µM); MIC (Pseudomonas aeruginosa [4]): 0.25 µg/mL (≈ 0.652 µM); MIC (Pseudomonas aeruginosa [5]): 0.125 µg/mL (≈ 0.326 µM); MIC (Pseudomonas aeruginosa [6]): 0.38 µg/mL (≈ 0.991 µM); MIC (Pseudomonas aeruginosa [7]): 0.094 µg/mL (≈ 0.245 µM); MIC (Pseudomonas aeruginosa [8]): 0.125 µg/mL (≈ 0.326 µM); MIC (Pseudomonas aeruginosa [9]): 0.125 µg/mL (≈ 0.326 µM); MIC (Pseudomonas aeruginosa [10]): 0.38 µg/mL (≈ 0.991 µM); MIC (Pseudomonas aeruginosa [38]): 0.125 µg/mL (≈ 0.326 µM); MIC (Pseudomonas aeruginosa [11]): 0.19 µg/mL (≈ 0.495 µM); MIC (Pseudomonas aeruginosa [12]): 0.125 µg/mL (≈ 0.326 µM); MIC (Pseudomonas aeruginosa [13]): 0.38 µg/mL (≈ 0.991 µM); MIC (Pseudomonas aeruginosa [14]): 0.094 µg/mL (≈ 0.245 µM); MIC (Pseudomonas aeruginosa [15]): 0.125 µg/mL (≈ 0.326 µM); MIC (Pseudomonas aeruginosa [16]): 0.064 µg/mL (≈ 0.167 µM); MIC (Pseudomonas aeruginosa [17]): 0.023 µg/mL (≈ 0.06 µM); MIC (Pseudomonas aeruginosa [18]): 0.125 µg/mL (≈ 0.326 µM); MIC (Pseudomonas aeruginosa [19]): 0.125 µg/mL (≈ 0.326 µM); MIC (Pseudomonas aeruginosa [20]): 0.047 µg/mL (≈ 0.123 µM); MIC (Pseudomonas aeruginosa [21]): 0.19 µg/mL (≈ 0.495 µM); MIC (Pseudomonas aeruginosa [22]): 0.125 µg/mL (≈ 0.326 µM); MIC (Pseudomonas aeruginosa [23]): 0.125 µg/mL (≈ 0.326 µM); MIC (Pseudomonas aeruginosa [24]): 0.094 µg/mL (≈ 0.245 µM); MIC (Pseudomonas aeruginosa [25]): 0.125 µg/mL (≈ 0.326 µM); MIC (Pseudomonas aeruginosa [26]): 0.125 µg/mL (≈ 0.326 µM); MIC (Pseudomonas aeruginosa [27]): 0.125 µg/mL (≈ 0.326 µM); MIC (Pseudomonas aeruginosa [28]): 0.094 µg/mL (≈ 0.245 µM); MIC (Pseudomonas aeruginosa [29]): 0.094 µg/mL (≈ 0.245 µM); MIC (Pseudomonas aeruginosa [30]): 0.125 µg/mL (≈ 0.326 µM); MIC (Pseudomonas aeruginosa [31]): 0.047 µg/mL (≈ 0.123 µM)
